Screening results from PubChem.
This is one part of a sample in which hits are shown more often than they occur.
TLR9-MyD88 block – TLR9-MyD88 interaction inhibition | CHO BLA complementation TLR9-MyD88, CCF4 FRET ratio | AID 504734 | inhibition, % at 4.98 µM | 340,000 compounds, 0.21% hits | Q9NR96+Q99836;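 active = inhibition above the mean over all tested compounds plus 3 SD, cut at about 21% in these data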;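 note: 0% = DMSO only wells and 100% = clavulanate BLA inhibitor control wells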
CHOP inh – inhibitors of CHOP induction in ER stress response; CHO-K1 CHOP-promoter luciferase, tunicamycin-induced, 15-18 h; inhibition, % at 10 µM; 220,000 compounds, 3.8% hits;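 active = compounds that reduced the stress-induced luciferase reporter signal by more than about 70% of percent inhibition, limit read from the data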;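 note: 0% = tunicamycin plus vehicle and 100% = wells without tunicamycin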
TLR4 MyD88 comp – blocks binding of human TLR4 to MyD88 | HeLa CL3-4 TLR4/MyD88 BLA complementation, FRET ratio | AID 861 | inhibition, % at 8.4 µM | 200,000 compounds, 0.18% hits; in the data active = inhibition above about 25%;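 note: 0% = vehicle and 100% = reference inhibitor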
CHOP UPR activ – apoptotic UPR (CHOP) activation; CHO-CHOP luciferase reporter, luminescence; percent of tunicamycin response over DMSO baseline; activation, % at 10 µM; 330,000 compounds, 0.34% hits; AID 449763;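 active = at 10 µM dose, activation of 40% or more, normalized to positive control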;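 note: 100% = tunicamycin at 10 µg/mL and 0% = DMSO alone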
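Test system: CHO CHOP reporter cells. Input: 500 CHO-CHOP cells per well. Medium: F12 with 10% FBS. Technique: luciferase luminescence. Measure: percent activation relative to tunicamycin control. Dosing: 10 µM compound, 0.5% DMSO. Timing: 16-18 h cell attachment, then 6 h compound exposure, 37 °C.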
UPR XBP1 act – adaptive UPR (XBP1) activation; CHO-XBP1 luciferase reporter, IRE1-XBP1 UPR activation, luminescence; percent of tunicamycin response, DMSO as zero; activation, % at 20 µM; 330,000 compounds, 0.33% hits;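 active = versus positive control, 20 µM dose yields 30% or more activation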;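 note: 100% = tunicamycin at 10 µg/mL and 0% = DMSO only wells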
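Signal: luciferase luminescence; Assay system: CHO-XBP1 luciferase reporter cells; Amount: one thousand reporter cells per well; Dosing: 20 µM single concentration, DMSO 1%; Benchmarks: high control tunicamycin 10 µg/mL final, low control DMSO vehicle only; Schedule: 6 h compound exposure at 37 °C, 5% CO2; Evaluation: percent activation relative to tunicamycin reference.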
NOD2-RIPK2 inh – NOD2-RIPK2 protein interaction inhibition. AID 624267. 360,000 compounds, 0.38% hits. O43353. CHO BLA complementation NOD2-RIPK2, CCF4 ratio. inhibition, % at 4.98 µM; in the data active = inhibition above about 21%;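 note: 0% = vehicle only and 100% = reference blocker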
* marks the source's active call; other numbers are inactive results; · = not tested or not shown.

SMILES | TLR9-MyD88 block | CHOP inh | TLR4 MyD88 comp | CHOP UPR activ | UPR XBP1 act | NOD2-RIPK2 inh
O=C(c1ccco1)N1CCN(Cc2cccc3ccccc23)CC1 | 3 | · | · | 0 | -3 | -6
COc1cc(OC)cc(-c2cc3nc(C)c(CCC(=O)O)c(C)n3n2)c1 | 2 | 95* | -6 | · | · | -4
CC1CCCN(c2nc(NCc3ccco3)nc(N)c2[N+](=O)[O-])C1 (stereo not drawn) | -6 | 30 | -6 | -1 | 1 | -4
CCn1c2ccccc2n2c(=O)c(=O)n(CC(=O)Nc3ccc(C(C)C)cc3)nc12 | -8 | 87* | -10 | 4 | 0 | -7
CN(C)c1ccc(-c2noc(-c3ccccc3O)n2)cc1 | 11 | 44 | -5 | -3 | -2 | -9
CC1(C(=O)NS(=O)(=O)C2CC2)CCCN(C(=O)Cc2ccc3ccccc3c2)C1 (stereo not drawn) | · | · | · | · | · | 0
COc1cc2c(cc1OC)C(c1ccc(-c3cc(Cl)ccc3Cl)o1)=NCC2 | -8 | 85* | -2 | -1 | 4 | -9
CC(C)(C)c1ccc(C(=O)N2CCC2(C)C(=O)Nc2cnc3ccccc3c2)cc1 (stereo not drawn) | · | · | · | · | · | -4
COc1ccc2nc(/N=C(\N)NC(=O)N3c4ccccc4Sc4ccccc43)nc(C)c2c1 | -17 | 77* | 2 | 2 | 2 | -2
CSc1ccccc1NC(=O)COc1ccc(Cl)cc1 | -8 | 77* | -3 | 9 | 2 | 0
O=C(O)c1cccc2c1C(=O)N(CC1CCCO1)C2 (stereo not drawn) | 6 | 32 | 9 | 2 | -3 | -3
Clc1ccc(CON/C=N/c2ncnc3sccc23)c(Cl)c1 | 1 | 50 | -7 | -1 | 0 | -2
O=S(=O)(c1ccc(Cl)cc1)N1CCN(C(=S)Nc2ccc(F)c(Cl)c2)CC1 | 3 | 78* | -8 | -1 | -3 | 10
CSc1ccc(Cl)c(C(=O)Nc2ccc(Cl)cn2)c1 | -3 | 9 | -1 | -1 | 2 | 6
O=S(=O)(c1ccccc1)N1CCN(C(=S)Nc2ccc(F)cc2)CC1 | -4 | 8 | 4 | -1 | -3 | 9
O=C(CN1CCN(c2ccccc2)CC1)Nc1ccccc1C(F)(F)F | -7 | 95* | 1 | 1 | -6 | 1
O=C1CC(c2ccco2)CC(O)=C1C=Nc1cc(Cl)ccc1O (stereo not drawn) | 7 | -5 | 1 | 16 | 4 | 7
Cc1nn(CC(O)COc2ccc3c(c2)CCC3)c(C)c1Br (stereo not drawn) | -5 | 82* | 1 | 7 | -3 | 0
Cc1ccc2nc(Cl)c(/C=N/NC(=O)[C@H]3C[C@@H]3c3ccccc3)cc2c1 | 2 | 74* | 2 | 1 | 3 | -12
Cc1nc2c(OCCC3CCCCC3)cccn2c1N(C)C(=O)CCC1CCCC1 | · | · | · | · | · | 2
CN(/C=C1/C(=O)CNC1=O)CCO | · | 15 | 3 | -2 | -3 | -8
O=S(=O)(Nc1cc(Sc2cccc3cccnc23)c(O)c2ccccc12)c1ccccc1 | · | 101* | 14 | · | · | ·
CC1CCN(S(=O)(=O)c2cc3c4c(c2)CCN4C(=O)CC3)CC1 | -8 | · | · | 1 | -2 | -5
Cc1cc(C)n(-c2nnc(C)n2/N=C/c2cc(Br)ccc2OCc2ccccc2)n1 | 2 | 92* | 4 | 3 | 6 | 6
CCOC(=O)c1cccc(NC(=O)/C=C/c2cccc([N+](=O)[O-])c2)c1 | -6 | 84* | -16 | 2 | 4 | -1
SMILES | TLR9-MyD88 block | CHOP inh | TLR4 MyD88 comp | CHOP UPR activ | UPR XBP1 act | NOD2-RIPK2 inh
C/C(=N\NC(=O)COc1ccc(C(C)(C)C)cc1)c1ccccc1 | -5 | 81* | 6 | 1 | -4 | 1
CCOc1ccc2nc(NC(=O)C3CCCN(S(=O)(=O)c4c(C)noc4C)C3)sc2c1 (stereo not drawn) | 8 | -21 | · | 1 | 3 | -12
Cc1ccc2c(c1)N(CCC(=O)NCc1cccs1)C(=O)C(C)O2 (stereo not drawn) | -3 | 74* | -3 | 1 | -2 | 0
CN1CCN(Cc2c(O)ccc3occ(C(=O)c4ccccc4)c23)CC1 | -4 | 21 | 10 | 3 | 2 | -9
Cc1ccc(S(=O)(=O)N2CCCC(C(=O)NCc3cccnc3)C2)cc1Cl (stereo not drawn) | 10 | 88* | -9 | 0 | -1 | -2
O=C(Cc1cn(Cc2cccc(Cl)c2)c2ccccc12)N1CCCCCC1 | 10 | 76* | 0 | -2 | -4 | 7
c1ccc(CC2CCN(Cc3nc(-c4ccccc4)no3)CC2)cc1 | -6 | 92* | -4 | 0 | -3 | 1
CCN(CC)C(=O)c1cccc(-c2csc(C(C)(O)c3ccc(F)c(F)c3)n2)c1 (stereo not drawn) | · | · | · | · | · | 16
O=C(Nc1ccc(Cl)cc1)Nc1ccc(Cl)c(Cl)c1 | · | · | · | 10 | 7 | ·
Cc1cccc(CN2C(=O)N/C(=C/c3ccc(C)s3)C2=O)c1 | 7 | 90* | 3 | 0 | 3 | 9
C=CC(C)Sc1nc2c(c(=O)n(C)c(=O)n2C)n1Cc1ccccc1Cl (stereo not drawn) | -2 | 83* | -1 | -2 | -2 | -1
COc1ccc(NC(=O)CSc2nnc(Cc3cccs3)n2C)cc1 | 3 | · | · | 1 | 2 | 5
CC1Cc2cc(S(=O)(=O)N3CCN(c4ccccc4F)CC3)ccc2N1C(=O)C1CC1 (stereo not drawn) | 0 | · | · | 2 | -7 | 2
Cn1c(-c2cccc(F)c2)nc2c1c(=O)[nH]c(=O)n2Cc1ccccc1 | -3 | · | · | -2 | 2 | -6
CCOC(=O)c1cc(CC)sc1NC(=O)c1cc(OC)c(OC)c(OC)c1 | 6 | 90* | -1 | -1 | 2 | 7
Cc1cnc(NC(=O)C(C)N2CCN(C)CC2)s1 (stereo not drawn) | -3 | -17 | -3 | 0 | -2 | 2
O=C(NCc1ccc2c(c1)OCO2)C(=O)NCC1OCCN1S(=O)(=O)c1ccccc1 (stereo not drawn) | 6 | · | · | 3 | -6 | -11
Cc1ccc(-c2cc(C(F)F)nc(NCc3cccs3)n2)cc1 | -2 | 91* | -2 | 1 | -2 | 1
Cc1ccc(C(=O)Nc2cc(C(C)C)c(O)c(C(C)C)c2)cc1 | 6 | 74* | -15 | 3 | -3 | -2
CCN(CC)C(=O)N1c2ccccc2Sc2ccccc21 | -6 | · | · | 0 | -1 | -4
COc1ccccc1-c1c(C(F)(F)F)oc2cc(OCC(=O)Nc3ccccc3C(F)(F)F)ccc2c1=O | 5 | 34 | 9 | 0 | 1 | 0
